Screening data: PubChem BioAssay, several laboratories
NPY Y2 blocker = blocks the human neuropeptide Y Y2 receptor; 140,000 compounds, 0.99% hits; NPY-Y2 expressing cells, antagonist mode; AID 793; inhibition, % at 2.7 µM; P49146; in the data active = inhibition above about 17%
Target sequence (P49146 whole entry, looked up): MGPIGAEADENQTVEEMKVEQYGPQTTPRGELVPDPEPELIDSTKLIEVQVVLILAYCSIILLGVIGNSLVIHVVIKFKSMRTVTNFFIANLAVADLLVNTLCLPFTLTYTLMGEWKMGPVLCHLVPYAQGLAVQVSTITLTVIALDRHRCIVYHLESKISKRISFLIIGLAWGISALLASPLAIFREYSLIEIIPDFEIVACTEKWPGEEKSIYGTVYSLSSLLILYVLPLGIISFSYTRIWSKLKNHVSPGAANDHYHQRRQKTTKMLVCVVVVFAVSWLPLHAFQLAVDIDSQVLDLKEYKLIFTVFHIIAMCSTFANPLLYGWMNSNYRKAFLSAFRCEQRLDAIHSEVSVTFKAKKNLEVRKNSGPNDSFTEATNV
MT stabilize HCS = microtubule stabilization, imaging screen | HeLa tubulin immunostaining HCS, 24 h; share of cells brighter than vehicle mean+2SD | % tubulin-high responders, % at 10 µM | 200,000 compounds, 0.83% hits | AID 2205;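 active = plate Z-score above 3 for both tubulin-high and condensed-nucleus cell shares, with cell loss under 80%, at 10 µM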;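 also: anti alpha tubulin signal scored within the nucleus-defined area of each cell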
bCat nuc transl = beta-catenin nuclear translocation modulation; HeLa beta-catenin nuclear translocation, immunofluorescence imaging; nuclear translocation activity, % at 5 µM; 190,000 compounds, 0.3% hits;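 active = nuclear translocation activity above 50% at 5 µM, with a well cell count of 50 or more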;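 also: per-cell ratio of nuclear to cytoplasmic median beta-catenin stain intensity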
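System: HeLa cells, endogenous beta-catenin; compound dosing: 5 µM primary single dose, 0.1% DMSO, 0.02–20 µM confirmation series; incubation: 24 h compound exposure at 37°C, 5% CO2; signal: beta-catenin immunofluorescence imaging with DAPI; evaluation: % activation, nuclear-to-cytoplasmic median beta-catenin signal ratio per cell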
NPY Y1 blocker = NPY-Y1 (human) receptor antagonism; inhibition, % at 3.6 µM; 200,000 compounds, 1% hits; P25929; HEK293-CNG Y1 cells, membrane potential fluorescence; NPY at EC95, then isoproterenol;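 active = inhibition above the campaign mean inhibition of all tested compounds plus 3 SD, cut at about 20% in these data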
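Assay system: HEK293 cells with Y1 receptor plus CNG channel | Probe or stimulus: NPY (25 nM), isoproterenol (1 µM), Ro 20-1724 (25 µM) | Timing: Compound incubation 1 h at room temperature, readout 45 min post-stimulation | Measured by: Membrane-potential fluorescent dye readout | Benchmarks: High control isoproterenol alone, low control NPY with isoproterenol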
NPY-Y2 PAM-ag = potentiators or agonists of human neuropeptide Y receptor Y2. 220,000 compounds, 0.45% hits. activation, % at 3.6 µM. cells expressing NPY-Y2, potentiator/agonist read-out. P49146; in the data active = activation above about 27%;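 also: cells stimulated with NPY near EC25 plus isoproterenol at EC100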
NPY1 pot ag = potentiators or agonists of human neuropeptide Y receptor Y1. P25929. NPY-Y1 expressing cells, potentiator/agonist activation. activation, % at 3.6 µM. 220,000 compounds, 0.37% hits. AID 1304; in the data active = activation above about 33%, passing the limit was not always enough;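 also: cells stimulated with NPY at EC10 then isoproterenol at EC100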
Numbers stand for hits; i = inactive; nt = no result given. A selection: hits, their analogues and other compounds. The true share with any hit is near 2.6%.

SMILES | NPY Y2 blocker | MT stabilize HCS | bCat nuc transl | NPY Y1 blocker | NPY-Y2 PAM-ag | NPY1 pot ag
CCOC(=O)CSc1nc2ccccc2c(=O)n1Cc1ccco1 | i | i | i | i | i | i
COc1ccc2c(c1)cc(C(=O)O)n2C | i | i | i | i | i | i
Cn1c(=O)[nH]c(=O)c2c1nc(CN1CCN(c3cccc(Cl)c3)CC1)n2Cc1ccccc1Cl | i | 13.8 | i | i | i | i
Cc1cc(C(=O)CCl)c(C)n1CCc1ccc(Cl)cc1 | nt | i | i | i | 91 | 63
CCC(C)OC(=O)C[N+](C)(C)CCOC1CC2CCC1(C)C2(C)C (centres undefined) | nt | i | i | 21.4 | i | i
CS(=O)(=O)c1ccc2nc(N)sc2c1 | i | i | i | i | i | 41.0
COc1ccccc1CN(C(=O)Cc1cccs1)C(C(=O)NC1CCCC1)c1ccncc1 (centres undefined) | 19 | i | i | 45 | i | i
Cc1ccccc1N(C(=O)Cn1nnc2ccccc21)C(C(=O)NCc1ccco1)c1ccncc1 (centres undefined) | i | i | i | i | i | i
COc1ccc(NC(=O)c2ccc3c(c2)NC(=O)CO3)cc1OC | nt | i | i | i | i | i
CCn1c2ccccc2c2cc(/C=N/NC(=O)c3ccccc3)ccc21 | i | 20 | i | i | i | i
CCOc1cccc(C(=O)Nc2ccc(N(CC)CC)cc2)c1 | i | i | i | i | i | i
COc1ccc(CN(C(=O)c2nsc(Cl)c2Cl)C(C(=O)NC2CCCC2)c2ccc(C)cc2)cc1 (centres undefined) | 22.8 | i | i | 43.9 | i | i
CCOC(=O)c1c(NC(=O)Cn2nc(C(F)(F)F)cc2C)sc(C)c1C | i | i | i | i | i | i
CC1CCN(c2nc(CN3CCCCC3)nc3scc(-c4ccccc4)c23)CC1 | 47 | i | i | 41 | i | i
COc1ccc(S(=O)(=O)N2c3ccccc3OCC2C)cc1 (centres undefined) | nt | 17.7 | 110.6 | i | i | i
COc1ccc(/C=C/C(=O)OCC(=O)Nc2ccc(N3CCOCC3)cc2)cc1OC | nt | nt | i | nt | i | i
Cc1ccsc1C(=O)Nc1ccccc1N1CCOCC1 | i | i | i | i | i | i
Cc1nc(NCCc2ccccc2)c(C#N)c(C)c1[N+](=O)[O-] | i | i | i | i | i | i
Cc1cc(N2CCCCC2)nc(NCc2ccccc2)n1 | i | 17 | i | i | i | i
COc1ccc(/C=C2/C(=O)OCc3cc(OC)c(OC)cc32)cc1 | i | 20 | i | i | i | i
CCOC(=O)CSc1nc2c(sc(=S)n2Cc2ccco2)c(=O)n1-c1ccccc1 | 36 | i | i | 60 | i | i
CCN(CC)c1ccc(/C=N/n2nnnc2N)c(O)c1 | i | 24.4 | nt | i | i | i
CCOC(=O)c1sc(N(Cc2ccccc2)C(=O)CSc2ncn[nH]2)nc1C | i | i | i | i | i | i
CCOc1cc(C#N)c(NC(=O)c2ccco2)cc1OCC | i | 40 | i | i | i | i
COc1ccc(C)cc1N(C(=O)COc1cccc(F)c1)c1nc2ccccc2s1 | i | i | i | i | i | i
SMILES | NPY Y2 blocker | MT stabilize HCS | bCat nuc transl | NPY Y1 blocker | NPY-Y2 PAM-ag | NPY1 pot ag
S=C(Nc1ccc2nccnc2c1)N1CCOCC1 | nt | i | i | i | i | i
S=c1[nH]nc(-c2cc(-c3ccccc3)n[nH]2)n1/N=C/C(Br)=C/c1ccccc1 | nt | nt | i | nt | i | i
O=C(CSCc1ccccc1)N/N=C/c1cc2c(cc1Br)OCO2 | i | i | i | i | i | i
COc1ccc(S(=O)(=O)N2CCC(C(=O)N3CCCCC3)CC2)cc1Cl | i | i | i | i | i | i
NC(N)=N/N=C/c1ccc(OS(=O)(=O)c2ccccc2)cc1 | nt | 9.2 | i | i | i | i
CCCC[C@@H]1CNC(=S)N1CCCC | nt | i | i | i | i | i
COc1ccccc1C(=O)NCCN1CCN(C(=O)c2ccccc2OC)CC1 | i | i | nt | i | i | i
CCCCCC(=O)N1CC2(CC(c3cccc(NC(=O)CC)c3)=NO2)C[C@H]1C(N)=O (some centres undefined) | nt | nt | i | nt | nt | nt
Cn1c(CNC2CCCCC2)c(C#N)c2ccccc21 | i | i | i | i | i | i
O=C(O)CCSc1nnc(-c2ccc3c(c2)OCO3)o1 | i | i | i | i | i | i
OC(c1cc(C(F)(F)F)nc2c(Cl)cc(Cl)cc12)C1CCCCN1 (centres undefined) | nt | nt | i | nt | 62 | 66
